Laboratory results published in ChEMBL document CHEMBL1833891, “New inhibitors of colony spreading in Bacillus subtilis and Bacillus anthracis” (Bioorg Med Chem Lett, 2011).
Calls of active or inactive are those of the source. No cut-off for these calls is given here.

Columns and labels:
[1] = tested on: Bacillus subtilis; assay: Antibacterial activity against Bacillus subtilis NCIB 3610 DS1677 harboring marker-less hag mutant assessed as inhibition of surface colony-spreading at 15 ug/ml after overnight incubation at 32 degree C relative to control; assay type: functional; settings: subsp. subtilis str. NCIB 3610 DS1677
Summary of the method: (§1)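 DS1677 inoculated at the centre of Tryptic soy broth soft agar (7 g L⁻¹) containing compound, incubated, then average colony diameter measured. % inhibition of spreading is relative to a DMSO control. Duplicate or triplicate, with the assay repeated if replicates differed by >10% in diameter. NPG isomers at 30 µg mL⁻¹, other compounds at 15 µg mL⁻¹.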

[2] = tested on: Bacillus subtilis; assay: Antibacterial activity against Bacillus subtilis NCIB 3610 DS1677 harboring marker-less hag mutant assessed as inhibition of surface colony-spreading after 16 hrs relative to control; assay type: functional; settings: subsp. subtilis str. NCIB 3610 DS1677, 16 h
Summary of the method: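 B. subtilis hag deletion strain DS1677: 3 µL of an overnight LB culture spotted on Tryptic soy broth agar (7 g L⁻¹), dried 3–4 h, with graded inhibitor levels. Plates in duplicate, grown 16 h at 32 °C. IC50 derived from measured colony diameters.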

[3] = tested on: Bacillus subtilis; assay: Antibacterial activity against Bacillus subtilis NCIB 3610 DS1677 harboring marker-less hag mutant assessed as inhibition of surface colony-spreading at 75 ug/ml after 24 hrs relative to control; assay type: functional; settings: subsp. subtilis str. NCIB 3610 DS1677
Summary of the method: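 Marker-less hag mutant DS1677 on MK agarose (semi-solid, complete defined nutrients) plates containing 75 µg mL⁻¹ compound in DMSO. Control plates contained 75 µg mL⁻¹ DMSO. Colony spreading compared with control.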

[4] = tested on: Bacillus subtilis; assay: Antibacterial activity against Bacillus subtilis NCIB 3610 DS1677 harboring marker-less hag mutant assessed as inhibition of surface colony-spreading at 30 ug/ml after overnight incubation at 32 degree C relative to control; assay type: functional; settings: subsp. subtilis str. NCIB 3610 DS1677; summary of the method: as §1
[5] = tested on: Bacillus anthracis; assay: Antibacterial activity against Bacillus anthracis Sterne assessed as inhibition of surface colony-spreading after overnight incubation; assay type: functional, organism-based
[6] = tested on: Proteus mirabilis; assay: Antibacterial activity against Proteus mirabilis 7002 assessed as inhibition of swarming by plate swarm assay; assay type: functional, organism-based
Summary of the method: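 Proteus plate swarm assay. Each compound at 75 µg mL⁻¹ in the plate, with swarming judged by visible effect.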

[7] = tested on: Bacillus anthracis; assay: Antibacterial activity against Bacillus anthracis Sterne assessed as inhibition of surface colony-spreading at 75 ug after overnight incubation; assay type: functional, organism-based
[8] = tested on: Bacillus subtilis; assay: Antibacterial activity against erythromycin-lincomycin resistant Bacillus subtilis NCIB 3610 DS64 harboring hag deletion mutant assessed as inhibition of surface colony-spreading at 75 ug/ml after 24 hrs relative to control; assay type: functional; settings: subsp. subtilis str. NCIB 3610 DS64
Summary of the method: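 hag mutant DS64 (MLS antibiotic marker) inoculated at the centre of MK agarose plates with or without 75 µg mL⁻¹ compound, grown 24 h at 37 °C. Surface film spreading scored against the untreated plate.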

## CO[C@H](c1ccc(S(C)(=O)=O)cc1)[C@@H](O)CO
[1]
  inhibition at 15 µg/mL: 0%

## O=[N+]([O-])c1ccc([C@@H](O)[C@@H](O)CO)cc1
[2]
  IC50: 122 µM
[3]
  inhibition: Active
[4]
  inhibition at 30 µg/mL: 24.8%
[5]
  IC50: > 150 µM
[6]
  inhibition: Active

## CS(=O)(=O)c1ccc([C@@H](O)[C@H](O)CO)cc1
[1]
  inhibition at 15 µg/mL: 69.1%
[7]
  inhibition: Active

## COC[C@H](O)[C@H](OC)c1ccc(S(C)(=O)=O)cc1
[1]
  inhibition at 15 µg/mL: 0%

## CS(=O)(=O)c1ccc([C@H](O)[C@@H](O)CO)cc1
[1]
  inhibition at 15 µg/mL: 0%

## C=C[C@H](O)c1ccc(S(C)(=O)=O)cc1
[1]
  inhibition at 15 µg/mL: 21.3%

## CS(=O)(=O)Oc1ccc(C(O)C(O)CO)cc1 (mixture of isomers)
[1]
  inhibition at 15 µg/mL: 11.5%

## O=[N+]([O-])c1ccc([C@H](O)[C@H](O)CO)cc1
[3]
  inhibition: inactive
[4]
  inhibition at 30 µg/mL: 1.5%
[6]
  inhibition: inactive

## CSc1ccc(C(O)C(O)CO)cc1 (mixture of isomers)
[1]
  inhibition at 15 µg/mL: 0%

## COC[C@H](OC)[C@H](OC)c1ccc(S(C)(=O)=O)cc1
[1]
  inhibition at 15 µg/mL: 18.5%

## O=[N+]([O-])c1ccc([C@@H](O)[C@H](O)CO)cc1
[3]
  inhibition: inactive
[4]
  inhibition at 30 µg/mL: 16.1%
[6]
  inhibition: Active

## CS(=O)(=O)c1ccc([C@H](O)[C@H](O)CO)cc1
[1]
  inhibition at 15 µg/mL: 1.6%

## OCC(O)C(O)c1ccccc1 (mixture of isomers)
[1]
  inhibition at 15 µg/mL: 12.9%

## CS(=O)(=O)c1ccccc1[C@@H](O)[C@@H](O)CO
[1]
  inhibition at 15 µg/mL: 0%

## O=[N+]([O-])c1ccc([C@H](O)[C@@H](O)CO)cc1
[3]
  inhibition: inactive
[4]
  inhibition at 30 µg/mL: 0%
[6]
  inhibition: inactive

## COC(=O)c1ccc(C(O)C(O)CO)cc1 (mixture of isomers)
[1]
  inhibition at 15 µg/mL: 0%

## CS(=O)(=O)c1ccc([C@@H](O)[C@@H](O)CO)cc1
[1]
  inhibition at 15 µg/mL: 95.3%
[7]
  inhibition: Active
[5]
  IC50: 12 µM

## COC[C@H](O)[C@H](O)c1ccc(S(C)(=O)=O)cc1
[1]
  inhibition at 15 µg/mL: 10.1%

## NS(=O)(=O)c1ccc(C(O)C(O)CO)cc1 (mixture of isomers)
[1]
  inhibition at 15 µg/mL: 4.5%

## CS(=O)(=O)c1cccc(C(O)C(O)CO)c1 (mixture of isomers)
[1]
  inhibition at 15 µg/mL: 10.5%

## OCC(O)C(O)c1ccc(O)cc1 (mixture of isomers)
[1]
  inhibition at 15 µg/mL: 12.9%

## O=[N+]([O-])c1ccc(C(O)C(O)CO)cc1 (stereo not given)
[8]
  inhibition: Active
